According to ChEMBL document CHEMBL1287664, “Synthesis and biological analysis of prostate-specific membrane antigen-targeted anticancer prodrugs” (J Med Chem, 2010):
The source made the active and inactive calls. The rule behind the calls is not given here.

Key:
LNCaP [1] = test: Cytotoxicity against human LNCAP cells; format: functional, cell-based
Method in brief: (§1)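 LNCaP cells (RPMI 1640, 10% heat-inactivated FBS) were seeded at 50000 cells/well and grown 48 h to monolayers. They were pulsed 2 h at 37 °C with drug (free drugs in DMSO; conjugates in saline, ± 100-fold excess PMPA), then chased 66 h drug-free. Cells were labelled 4 h with [3H]-thymidine, TCA-precipitated, NaOH-solubilised and scintillation-counted. IC50 came from % incorporation vs log concentration.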

LNCaP [2] = test: Cytotoxicity against human LNCAP cells after 2 hrs by [3H]thymidine incorporation assay; format: functional, cell-based
Method in brief: (§2)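 LNCaP cells were seeded at 50000 cells/well and grown to monolayers over 48 h. They were exposed to increasing drug concentrations for 2 h at 37 °C, then kept in drug-free medium for 66 h. [3H]-thymidine (1 mCi/mL) was added for 4 h. Cells were TCA-precipitated (5%, 10 min), dissolved in 0.25 N NaOH and scintillation-counted. IC50 came from % incorporation versus log concentration.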

LNCaP [3] = test: Cytotoxicity against human LNCAP cells at 100 pM to 1 uM; format: functional, cell-based; method in brief: as §1
[4] = molecular target: Glutamate carboxypeptidase 2 (Homo sapiens) (UniProt Q04609); test: Displacement of DUPA-99mTc from human prostate-specific membrane antigen in LNCaP cells assessed as relative binding affinity after 2 hrs at 37 degC; format: cell-based
Glutamate carboxypeptidase 2 (Homo sapiens), sequence (Q04609 whole entry, looked up): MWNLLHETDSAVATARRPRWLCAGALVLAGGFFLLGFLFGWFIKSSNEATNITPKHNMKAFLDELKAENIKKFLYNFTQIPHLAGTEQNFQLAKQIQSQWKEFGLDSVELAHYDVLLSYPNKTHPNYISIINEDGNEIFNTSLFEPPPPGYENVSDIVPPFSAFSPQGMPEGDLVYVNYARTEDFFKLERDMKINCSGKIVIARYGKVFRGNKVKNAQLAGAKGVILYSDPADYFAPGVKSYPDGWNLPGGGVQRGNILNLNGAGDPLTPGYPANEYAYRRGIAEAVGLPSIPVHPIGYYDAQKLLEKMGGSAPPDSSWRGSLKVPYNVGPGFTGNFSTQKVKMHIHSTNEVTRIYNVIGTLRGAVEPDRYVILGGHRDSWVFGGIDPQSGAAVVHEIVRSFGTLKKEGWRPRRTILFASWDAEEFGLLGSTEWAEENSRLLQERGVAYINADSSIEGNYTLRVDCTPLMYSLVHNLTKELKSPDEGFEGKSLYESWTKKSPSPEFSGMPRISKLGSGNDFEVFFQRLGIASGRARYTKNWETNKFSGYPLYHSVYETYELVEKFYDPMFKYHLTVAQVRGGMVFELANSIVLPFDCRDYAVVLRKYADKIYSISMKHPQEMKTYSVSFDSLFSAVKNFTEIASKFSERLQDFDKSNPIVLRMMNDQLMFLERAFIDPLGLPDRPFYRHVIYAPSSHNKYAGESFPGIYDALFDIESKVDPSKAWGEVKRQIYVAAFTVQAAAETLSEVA

LNCaP [5] = test: Cytotoxicity against human LNCAP cells after 2 hrs by [3H]thymidine incorporation assay in presence of 100-fold […]; format: functional, cell-based
Method in brief: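 LNCaP monolayers (50000 cells/well, 48 h) received 100-fold excess PMPA to block PSMA sites before the saline-dissolved DUPA conjugate was added. Exposure was 2 h at 37 °C, followed by 66 h in drug-free medium. Viability was read as [3H]-thymidine incorporation (1 mCi/mL, 4 h), TCA-precipitated and scintillation-counted. IC50 came from incorporation versus log concentration.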

LNCaP [6] = test: Cytotoxicity against human LNCAP cells at 100 pM to 1 uM after 2 hrs by [3H]thymidine incorporation assay; format: functional, cell-based; method in brief: as §2

For CC[C@H](C)[C@H](NC(=O)[C@H]1CCCCN1C)C(=O)N(COC(=O)CC(C)C)[C@H](C[C@@H](OC(C)=O)c1nc(C(=O)N[C@@H](Cc2ccc(C)cc2)C[C@H](C)C(=O)O)cs1)C(C)C [TUBULYSIN], the IC50 (LNCaP [1]; Homo sapiens, LNCaP) was 2.5 nM.

CC[C@H](C)[C@H](NC(=O)[C@H]1CCCCN1C)C(=O)N(COC(=O)CC(C)C)[C@H](C[C@@H](OC(C)=O)c1nc(C(=O)N[C@@H](Cc2ccc(C)cc2)C[C@H](C)C(=O)NNC(=O)OCCSSC[C@H](NC(=O)[C@H](Cc2ccccc2)NC(=O)[C@H](Cc2ccccc2)NC(=O)CCCCCCCNC(=O)CC[C@H](NC(=O)N[C@H](CCC(=O)O)C(=O)O)C(=O)O)C(=O)O)cs1)C(C)C was tested, and the IC50 (LNCaP [2]) was 24 nM.

With CC[C@@]1(O)C(=O)OCc2c1cc1n(c2=O)Cc2cc3ccccc3nc2-1 the Activity (LNCaP [3]) was “inactive”.

COc1cccc2c1C(=O)c1c(O)c3c(c(O)c1C2=O)C[C@@](O)(C(=O)CO)C[C@@H]3O[C@H]1C[C@H](N)[C@H](O)[C@H](C)O1 [DOXORUBICIN] gave an IC50 (LNCaP [1]; Homo sapiens, LNCaP) of 77.6 nM.

Work on CC1=C[C@H]2O[C@@H]3C[C@H]4OC(=O)/C=C\C=C\C(=O)OCC[C@@H](C)[C@H](O)C(=O)OC[C@@]2(CC1)[C@]4(C)[C@]31CO1 [VERRUCARIN A] yielded an IC50 (LNCaP [1]; lncap) of 3.3 nM.

CC[C@]1(O)CCN2CCc3c([nH]c4ccccc34)[C@](C(=O)OC)(c3cc4c(cc3OC)N(C)[C@@H]3[C@](O)(C(=O)NNC(=O)OCCSSC[C@H](NC(=O)[C@H](CC(=O)O)NC(=O)[C@@H](N)CNC(=O)[C@H](Cc5ccccc5)NC(=O)[C@H](Cc5ccccc5)NC(=O)CCCCCCNC(=O)CC[C@H](NC(=O)N[C@H](CCC(=O)O)C(=O)O)C(=O)O)C(=O)O)[C@@H](O)[C@@]5(CC)C=CCN6CC[C@@]43[C@@H]65)CC1C2 (some centres undefined) was tested, and the IC50 (LNCaP [2]) was 31 nM, the RBA [4] was 25% and the Activity (LNCaP [5]) was “inactive”.

With CC[C@]1(O)C[C@@H]2CN(CCc3c([nH]c4ccccc34)[C@@](C(=O)OC)(c3cc4c(cc3OC)N(C)[C@H]3[C@@](O)(C(N)=O)[C@H](O)[C@]5(CC)C=CCN6CC[C@]43[C@@H]65)C2)C1 [VINDESINE] the IC50 (LNCaP [1]; Homo sapiens, LNCaP) was 9.5 nM.

CO[C@@H]1C[C@@H](C[C@H]2CC[C@H](C)[C@H]([C@@H](C)C(=O)O)O2)O[C@]2(O[C@](C)([C@H]3CC[C@@](C)([C@@H]4O[C@@H]([C@H]5O[C@@](O)(CO)[C@H](C)C[C@@H]5C)C[C@@H]4C)O3)C[C@H]2C)[C@@H]1C was tested, and the Activity (LNCaP [3]) was “inactive”.

In the case of CC[C@H](C)[C@H](NC(=O)[C@H]1CCCCN1C)C(=O)N(COC(=O)CC(C)C)[C@H](C[C@@H](OC(C)=O)c1nc(C(=O)N[C@@H](Cc2ccc(C)cc2)C[C@H](C)C(=O)NNC(=O)OCCSSC[C@H](NC(=O)[C@H](CC(=O)O)NC(=O)[C@@H](N)CNC(=O)[C@H](Cc2ccccc2)NC(=O)[C@H](Cc2ccccc2)NC(=O)CCCCCCNC(=O)CC[C@H](NC(=O)N[C@H](CCC(=O)O)C(=O)O)C(=O)O)C(=O)O)cs1)C(C)C, the IC50 (LNCaP [2]) is reported as 6 nM, the RBA [4] is reported as 26% and the Activity (LNCaP [5]) is reported as “inactive”.

With C[C@]12C=CC(=O)C=C1CC[C@@H]1[C@@H]2[C@@H](O)C[C@@]2(C)[C@H]1CC[C@]2(O)C(=O)CO the Activity (LNCaP [3]) was “inactive”.

In the case of COC[C@H]1OC(=O)c2coc3c2[C@@]1(C)C1=C(C3=O)[C@@H]2CCC(=O)[C@@]2(C)C[C@H]1OC(C)=O, the Activity (LNCaP [3]) is reported as “inactive”.

CC(=O)O[C@H]1C(=O)[C@@]2(C)[C@H]([C@H](OC(=O)c3ccccc3)[C@]3(O)C[C@H](OC(=O)[C@H](O)[C@@H](NC(=O)c4ccccc4)c4ccccc4)C(C)=C1C3(C)C)[C@]1(OC(C)=O)CO[C@@H]1C[C@@H]2O [PACLITAXEL] was tested, and the IC50 (LNCaP [1]; Homo sapiens, LNCaP) was 22.3 nM.

For OCCC#Cc1nc(-c2ccc(F)cc2)c(-c2ccncc2)n1CCCc1ccccc1, the Activity (LNCaP [3]) was “inactive”.

For C=C1[C@@H]2CCC3[C@@](CC[C@@H]4[C@H](C(=O)O)C[C@@H](O[C@@H]5O[C@H](CO)[C@@H](OS(=O)(=O)O)[C@H](OS(=O)(=O)O)[C@H]5OC(=O)CC(C)C)C[C@@]34C)(C2)[C@@H]1O (some centres undefined), the Activity (LNCaP [3]) was “inactive”.

In the case of C[n+]1ccc(-c2cc[n+](C)cc2)cc1, the Activity (LNCaP [3]) is reported as “inactive”.

With C[S+]([O-])c1ccc(-c2nc(-c3ccc(F)cc3)c(-c3ccncc3)[nH]2)cc1 (centres undefined) the Activity (LNCaP [3]) was “inactive”.

Compound CC[C@H](C)[C@H](NC(=O)[C@H]1CCCCN1C)C(=O)N(COC(=O)CC(C)C)[C@H](C[C@@H](OC(C)=O)c1nc(C(=O)N[C@@H](Cc2ccc(C)cc2)C[C@H](C)C(=O)NNC(=O)OCCSSC[C@@H](NC(=O)[C@H](Cc2ccccc2)NC(=O)[C@H](CC(=O)O)NC(=O)CC[C@H](NC(=O)CC[C@H](NC(=O)N[C@@H](CCC(=O)O)C(=O)O)C(=O)O)C(=O)O)C(=O)O)cs1)C(C)C has an IC50 (LNCaP [2]) of 5 nM.

For CC[C@]1(O)C[C@@H]2CN(CCc3c([nH]c4ccccc34)[C@@](C(=O)OC)(c3cc4c(cc3OC)N(C)[C@H]3[C@@](O)(C(=O)NN)[C@H](O)[C@]5(CC)C=CCN6CC[C@]43[C@@H]65)C2)C1 [DESACETYLVINBLASTINEHYDRAZIDE], the IC50 (LNCaP [1]; Homo sapiens, LNCaP) was 12.2 nM.

For CC1=C[C@H]2O[C@@H]3C[C@H]4OC(=O)/C=C/C=C/C(=O)OCC[C@@H](C)[C@H](OC(=O)OCCSSC[C@H](NC(=O)[C@H](CC(=O)O)NC(=O)[C@@H](N)CNC(=O)[C@H](Cc5ccccc5)NC(=O)[C@H](Cc5ccccc5)NC(=O)CCCCCCNC(=O)CC[C@H](NC(=O)N[C@H](CCC(=O)O)C(=O)O)C(=O)O)C(=O)O)C(=O)OC[C@@]2(CC1)[C@]4(C)[C@]31CO1, the Activity (LNCaP [6]) was “inactive” and the RBA [4] was 34%.
